Bioassay records (PubChem)
In the library only some 4.2% were active in any assay of this set; here they are far more common.
ANO1 block = inhibitors of mouse TMEM16A calcium-activated chloride channel. normalized B-score (activity score, 25-100; higher = stronger inhibition) at 10 µM. Q8BHY3. 310,000 tested, 1.2% active. HEK293 TMEM16A/YFP iodide influx fluorescence, ionomycin. AID 588511;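 active = ratio plate-corrected score three or more library SD toward inhibition, starting fluorescence score within five deviations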;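 also: score derived from kinetic fluorescence span divided by baseline fluorescence per well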
Target sequence (Q8BHY3 whole entry, looked up): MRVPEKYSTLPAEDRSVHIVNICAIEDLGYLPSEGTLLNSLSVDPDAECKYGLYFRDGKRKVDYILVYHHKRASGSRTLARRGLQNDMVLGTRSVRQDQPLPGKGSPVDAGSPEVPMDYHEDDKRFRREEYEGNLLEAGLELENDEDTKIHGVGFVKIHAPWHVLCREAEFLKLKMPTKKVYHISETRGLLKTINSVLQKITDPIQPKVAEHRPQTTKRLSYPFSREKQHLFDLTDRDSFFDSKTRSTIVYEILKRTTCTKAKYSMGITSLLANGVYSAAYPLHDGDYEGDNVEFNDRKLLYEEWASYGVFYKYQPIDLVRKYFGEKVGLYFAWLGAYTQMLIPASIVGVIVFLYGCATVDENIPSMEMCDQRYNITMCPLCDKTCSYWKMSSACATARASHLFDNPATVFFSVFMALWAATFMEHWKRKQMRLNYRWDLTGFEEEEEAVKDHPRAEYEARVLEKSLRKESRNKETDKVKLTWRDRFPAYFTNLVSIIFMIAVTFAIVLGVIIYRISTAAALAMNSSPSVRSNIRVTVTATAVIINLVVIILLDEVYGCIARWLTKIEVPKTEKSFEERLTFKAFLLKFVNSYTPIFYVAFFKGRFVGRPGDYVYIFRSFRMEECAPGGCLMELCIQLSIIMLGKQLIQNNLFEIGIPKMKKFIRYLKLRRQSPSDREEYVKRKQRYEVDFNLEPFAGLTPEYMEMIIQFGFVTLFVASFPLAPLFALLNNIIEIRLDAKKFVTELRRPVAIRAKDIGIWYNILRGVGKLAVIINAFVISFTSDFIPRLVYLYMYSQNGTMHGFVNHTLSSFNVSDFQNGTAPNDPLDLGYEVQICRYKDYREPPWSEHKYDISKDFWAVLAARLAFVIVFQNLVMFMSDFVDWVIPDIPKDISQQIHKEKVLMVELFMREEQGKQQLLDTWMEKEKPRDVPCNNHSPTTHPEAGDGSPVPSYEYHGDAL
UPR XBP1 act = activators of adaptive arm of unfolded protein response (XBP1). 330,000 tested, 0.33% active. activation, % at 20 µM. CHO-XBP1 luciferase reporter, IRE1-XBP1 UPR activation, luminescence; percent of tunicamycin response, DMSO as zero;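 active = versus positive control, 20 µM dose yields 30% or more activation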;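 also: 100% = tunicamycin at 10 µg/mL and 0% = DMSO only wells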
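Assay system: CHO-XBP1 luciferase reporter cells; Schedule: 6 h treatment, 37 °C; Detection: glow luminescence from Steady-Glo reagent; Benchmarks: high control tunicamycin 10 µg/mL final, low control DMSO vehicle only.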
Lipid droplet = hepatic lipid droplet formation modulation. AML12 mouse hepatocytes, oleate lipid droplets, BODIPY imaging. inhibition, % at 6.5 µM. 240,000 tested, 0.4% active. AID 1656;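 active = lipid droplet intensity inhibited by at least 50%, with more than 500 cells counted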
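Test system: AML12 hepatocytes (mouse); reagent: oleate loading, 100 µM; dosing: one dose, 6.5 µM compound; incubation: overnight exposure; signal: fluorescence imaging, 20x objective, two fields per well; read-out basis: % inhibition of corrected integrated BODIPY droplet signal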
ANO1 activ = mouse TMEM16A channel activation, primary screen; Q8BHY3; HEK293 TMEM16A/YFP-H148Q/I152L, iodide quench fluorescence; hits give low values; B-score at 10 µM; AID 623877; 340,000 tested, 0.3% active;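 active = fluorescence-ratio B-score plate-corrected deviation score at least 3 library SD below zero, with starting fluorescence score within 5 deviations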;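 also: channel opened by trigger with iodide after compound preincubation; score built on the fluorescence ratio of max minus min over baseline; more negative score means more quench and so TMEM16A activation or potentiation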
CHOP UPR activ = activators of apoptotic arm of unfolded protein response (CHOP); CHO-CHOP luciferase reporter, UPR activation, luminescence; percent of tunicamycin response over DMSO baseline; activation, % at 10 µM; 330,000 tested, 0.34% active;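 active = at 10 µM dose, activation of 40% or more, normalized to positive control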;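 also: 100% = tunicamycin at 10 µg/mL and 0% = DMSO alone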
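Test system: CHO-CHOP cells, stable luciferase reporter of PERK-eIF2a-CHOP signalling | Quantity: 500 CHO-CHOP cells per well | Buffer or medium: F12 plus 10% serum | Compound dosing: 10 µM single point, 0.5% DMSO | Schedule: 6 h compound treatment, 37 °C | Signal: Luciferase luminescence | Control set: Tunicamycin high control, DMSO low control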
CHOP inhibitor = blocks CHOP induction under ER stress; inhibition, % at 10 µM; CHO-K1 CHOP-promoter luciferase, tunicamycin-induced, 15-18 h; 220,000 tested, 3.8% active;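 active = compounds that reduced the stress-induced luciferase reporter signal by more than about 70% of percent inhibition, limit read from the data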;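 also: 0% = tunicamycin plus vehicle and 100% = wells without tunicamycin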
* = called active by the depositor; i = inactive; nt = no result shown.

SMILES	ANO1 block	UPR XBP1 act	Lipid droplet	ANO1 activ	CHOP UPR activ	CHOP inhibitor
Cc1c(Nc2cc(Cl)c3nonc3c2[N+](=O)[O-])c(=O)n(-c2ccccc2)n1C	nt	-9.0	-31.6	i	-9.7	108.1*
Cc1ccccc1Nc1nnc(SCc2nc3ccccc3c(=O)[nH]2)s1	i	-2.3	12.7	nt	1.0	32.1
NCCCC[C@H]1CNC(=S)N1CCc1cccc(F)c1	i	-0.7	14.1	i	0.7	7.7
Cc1ccc(-n2c(SCC(=O)c3c(N)n(C)c(=O)n(C)c3=O)nc3sc4c(c3c2=O)CCCC4)c(C)c1	i	2.5	2.4	i	6.5	73.2*
COc1ccc2nc(/N=C/c3c(C)[nH]n(-c4ccc(C)cc4)c3=O)sc2c1	i	1.9	-21.3	i	3.7	7.1
Cc1sc2ncn(CC(=O)N3CCN(c4ccccn4)CC3)c(=O)c2c1S(=O)(=O)N1CCC(C)CC1	i	-3.4	-12.6	i	1.1	nt
CCCCc1ccc(NC(=O)CSc2nc(=O)n(CCCN3CCOCC3)c3c2CCC3)cc1	i	3.1	nt	i	0.6	nt
Cc1cccc(C)c1NC(=O)CSc1nc(COc2ccccc2)nc2ccccc12	i	1.8	nt	i	0.3	88.5*
CCOC(=O)c1ccc(NC(=O)CCc2nc(-c3ccc(Cl)cc3)no2)cc1	i	1.0	nt	i	-2.9	72.8*
Cc1ccc(Cn2nnc3c(=O)[nH]c(C4CCN(S(=O)(=O)c5ccc(F)cc5)CC4)nc32)cc1	i	-3.4	1.1	i	0.6	84.1*
C/C(=N\OCc1ccc(C#N)cc1)c1ccccc1	i	-0.1	16.5	i	4.6	10.6
CCCCCCCCn1c(=O)c(C(=O)OCC)c(O)c2ccccc21	i	-4.6	-5.7	i	3.7	47.4
C=C(C)CNC(=S)N/N=C/C1=CCC2CC1C2(C)C (centres undefined)	i	-4.8	6.7	i	-1.2	83.7*
Cc1cc2cc(CN(Cc3ccco3)C(=O)NCc3ccccc3)c(=O)[nH]c2cc1C	i	-4.0	nt	i	-2.7	43.8
COc1ccc(/C=C/C(=O)NC(=S)NNC(=O)c2cc(OC)c(OC)c(OC)c2)cc1	i	5.1	-13.9	i	-1.3	89.4*
C=C1CCC(OC(C)=O)C2(C)CCC3C(C)C(=O)OC3C12O (centres undefined)	i	-7.5	16.0	i	0.3	nt
O=C(N/N=C/c1cc([N+](=O)[O-])ccc1O)c1cc(-c2ccccc2)nc2ccccc12	25*	1.0	-35.3	i	4.2	58.0
COc1ccc(C(=O)NNC(=S)NC(=O)C(C)(C)C)cc1	25*	3.8	-6.1	i	1.6	25.8
O=C(NC(C(=O)N/N=C/c1ccncc1)c1n[nH]c(=O)c2ccccc12)c1ccccc1 (centres undefined)	i	-0.6	-1.7	i	-2.3	-11.7
Cc1ccc(-n2nc3c(c2NC(=O)CC(C)C)CS(=O)(=O)C3)cc1	i	-1.6	-3.2	i	0.2	nt
CCCN(CCC)C(=O)CSc1nc2n[nH]c(C)c2c(=N)n1-c1ccc(OCC)cc1	i	13.4	nt	i	3.2	34.4
CCN(C(=O)C(C)Sc1nnc(-c2ccncc2)n1C)C1CCCCC1 (centres undefined)	nt	-1.9	nt	i	1.1	nt
Fc1ccc(N=c2ssnc2Cl)c(F)c1	i	-4.3	-25.2	i	1.8	82.4*
CCOc1ccc(C(=O)NCC(=O)OCc2nnc(-c3ccccc3)o2)cc1OCC	nt	-1.2	nt	i	-1.3	nt
CCOC(=O)c1c(NC(=O)C(C)NCc2ccco2)sc2c1CCC(C)C2 (centres undefined)	i	-2.6	-10.2	i	-2.0	72.7*
SMILES	ANO1 block	UPR XBP1 act	Lipid droplet	ANO1 activ	CHOP UPR activ	CHOP inhibitor
CCC(C)(C)NC(=O)COc1ccc(C(=O)c2ccccc2)cc1	25*	-3.2	10.4	i	1.5	9.6
O=C(Nc1nc2ccc(Cl)cc2s1)c1ccc(Br)o1	i	2.4	-4.3	i	4.9	74.2*
O=C1OC(c2ccccc2)=N/C1=C\C=C\c1ccccc1[N+](=O)[O-]	i	-2.2	0.0	i	-0.8	70.7*
CCN1C/C(=C\c2cccc([N+](=O)[O-])c2)C(=O)/C(=C/c2cccc([N+](=O)[O-])c2)C1	nt	nt	-3.0	i	nt	108.1*
O=C(Nc1cc(Cl)cc(Cl)c1)c1ccc(Cn2c(=O)[nH]c3ccsc3c2=O)cc1	i	-1.5	-19.5	i	-0.5	94.2*
Cc1ccc2oc(=O)n(CCOc3ccccc3Cl)c2c1	i	0.2	nt	i	-0.5	92.7*
CCN(CC)CC(=O)Nc1cccc2c1C(=O)c1ccccc1C2=O	i	-4.5	15.1	i	-1.0	77.5*
Cc1ccnc(N=O)c1	nt	-1.6	nt	i	2.9	nt
COc1ccccc1CCC(=O)N(CCC1=CCCCC1)c1c(N)n(Cc2ccccc2)c(=O)[nH]c1=O	i	-4.0	nt	i	1.8	nt
Cc1ccc(Nc2nc(N)nc(-c3oc4ccccc4c3C)n2)cc1	i	22.9	nt	i	7.0	-73.0
O=C(CSc1nc(O)c(C2CCCCC2)c(=O)[nH]1)Nc1ccccc1Cl	i	-2.0	4.0	i	0.3	nt
Cc1cc(/C=C2\SC(=Nc3ccccc3)NC2=O)c(C)n1-c1ccc(S(N)(=O)=O)cc1	i	6.7	nt	i	0.4	92.3*
Cc1cccc(N2C(=O)CS/C2=N\NC(=O)c2ccc(Br)cc2)c1C	i	-1.9	8.2	i	0.4	11.7
O=[N+]([O-])c1cc(/C=N/NC(=S)Nc2ccccc2Cl)ccc1Cl	i	1.0	-18.4	i	7.5	-92.7
CCCCn1c(N)c(N(CC(C)C)C(=O)C(C)SCc2nc3sc(C)c(C)c3c(=O)[nH]2)c(=O)[nH]c1=O (centres undefined)	i	2.2	nt	i	10.3	nt
Cc1ccc(NC2c3ncccc3C(=O)N2Cc2ccco2)c(C)c1 (centres undefined)	i	-0.3	3.1	i	1.1	-5.4
O=C(Nc1ccccc1)c1nnsc1S(=O)c1ccc(Cl)cc1 (centres undefined)	i	-8.7	nt	-9.3*	-10.5	75.1*
Cc1ccc(-c2nnnn2-c2ccc(C)cc2)cc1	i	1.1	21.6	i	0.6	6.8
O=[N+]([O-])c1ccccc1Nc1cccnc1	i	1.2	nt	i	1.5	nt
CCn1c(=O)c2cc(C(=O)NCCCOC)sc2c2ccccc21	i	7.9	13.6	i	0.4	nt
O=C(CCc1c[nH]c2ccccc12)NCC(=O)Nc1ccc(F)c(F)c1F	i	-0.7	3.4	-6.34*	-1.0	14.7
CCSc1nc2sc3c(c2c(=O)[nH]1)CCc1ccccc1-3	i	0.9	-3.9	i	0.7	83.9*
CC(C)NC(=S)N/N=C/C1=CCC2CC1C2(C)C (centres undefined)	i	0.4	15.8	i	1.3	72.0*
Cc1cccc(-c2cc3c(N=O)c4ccccc4c-3n[nH]2)c1	i	2.4	1.7	i	0.2	84.8*
